Consider two molecules from ChEMBL document CHEMBL5653631, “A Potent and Selective ULK1 Inhibitor Suppresses Autophagy and Sensitizes Cancer Cells to Nutrient Stress” (iScience, 2018).

Assay [1] has as its target Tyrosine-protein kinase ABL2 (Homo sapiens) (UniProt P42684). The experiment in a line: Inhibition of human recombinant ABL2 at 500 nM in presence of ATP by radiometric assay relative to control. Summed up:
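Panel of 327 recombinant human kinases in radiometric activity assays, each screened in duplicate at a single inhibitor concentration; percent activity remaining relative to vehicle control, percent inhibition taken as 100 minus activity remaining.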

For assay [2], the target named is T1, Inhibitor of nuclear factor kappa-B kinase subunit alpha (Homo sapiens) (UniProt O15111).
T1 sequence (whole entry): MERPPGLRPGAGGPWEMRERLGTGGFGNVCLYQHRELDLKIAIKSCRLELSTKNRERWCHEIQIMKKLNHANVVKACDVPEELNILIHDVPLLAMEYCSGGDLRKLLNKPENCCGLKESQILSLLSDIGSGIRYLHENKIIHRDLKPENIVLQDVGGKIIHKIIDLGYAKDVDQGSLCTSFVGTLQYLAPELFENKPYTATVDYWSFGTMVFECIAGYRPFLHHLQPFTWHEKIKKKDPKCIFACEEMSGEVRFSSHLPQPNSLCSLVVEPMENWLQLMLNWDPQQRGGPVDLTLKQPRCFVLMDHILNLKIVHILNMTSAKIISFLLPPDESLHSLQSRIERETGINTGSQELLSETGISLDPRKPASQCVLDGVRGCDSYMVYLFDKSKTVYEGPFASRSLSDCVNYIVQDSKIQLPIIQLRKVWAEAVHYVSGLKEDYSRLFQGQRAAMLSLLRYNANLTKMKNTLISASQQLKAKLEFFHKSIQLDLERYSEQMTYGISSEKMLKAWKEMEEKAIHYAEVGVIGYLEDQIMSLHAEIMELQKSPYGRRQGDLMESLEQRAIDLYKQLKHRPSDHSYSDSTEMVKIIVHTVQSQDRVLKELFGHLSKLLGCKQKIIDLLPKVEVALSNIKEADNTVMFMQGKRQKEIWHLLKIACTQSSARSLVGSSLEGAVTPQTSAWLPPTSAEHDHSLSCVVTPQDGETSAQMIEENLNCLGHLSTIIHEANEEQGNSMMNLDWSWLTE
Put plainly: Inhibition of human recombinant IKKa at 500 nM in presence of ATP by radiometric assay relative to control.

For assay [3], the target named is Ephrin type-A receptor 2 (Homo sapiens) (UniProt P29317). The experiment in a line: Inhibition of human recombinant EphA2 at 500 nM related to control ULK1.
The target in assay [4] is Non-receptor tyrosine-protein kinase TYK2 (Homo sapiens) (UniProt P29597). Put plainly: Inhibition of human recombinant TYK2 at 500 nM related to control ULK1.
Assay [5] addresses Cyclin-dependent kinase-like 3 (Homo sapiens) (UniProt Q8IVW4). The experiment in a line: Inhibition of human recombinant CDKL3 at 15 nM in presence of ATP by radiometric assay relative to control.
The target in assay [6] is T2, Inhibitor of nuclear factor kappa-B kinase subunit epsilon (Homo sapiens) (UniProt Q14164).
T2 sequence (whole entry): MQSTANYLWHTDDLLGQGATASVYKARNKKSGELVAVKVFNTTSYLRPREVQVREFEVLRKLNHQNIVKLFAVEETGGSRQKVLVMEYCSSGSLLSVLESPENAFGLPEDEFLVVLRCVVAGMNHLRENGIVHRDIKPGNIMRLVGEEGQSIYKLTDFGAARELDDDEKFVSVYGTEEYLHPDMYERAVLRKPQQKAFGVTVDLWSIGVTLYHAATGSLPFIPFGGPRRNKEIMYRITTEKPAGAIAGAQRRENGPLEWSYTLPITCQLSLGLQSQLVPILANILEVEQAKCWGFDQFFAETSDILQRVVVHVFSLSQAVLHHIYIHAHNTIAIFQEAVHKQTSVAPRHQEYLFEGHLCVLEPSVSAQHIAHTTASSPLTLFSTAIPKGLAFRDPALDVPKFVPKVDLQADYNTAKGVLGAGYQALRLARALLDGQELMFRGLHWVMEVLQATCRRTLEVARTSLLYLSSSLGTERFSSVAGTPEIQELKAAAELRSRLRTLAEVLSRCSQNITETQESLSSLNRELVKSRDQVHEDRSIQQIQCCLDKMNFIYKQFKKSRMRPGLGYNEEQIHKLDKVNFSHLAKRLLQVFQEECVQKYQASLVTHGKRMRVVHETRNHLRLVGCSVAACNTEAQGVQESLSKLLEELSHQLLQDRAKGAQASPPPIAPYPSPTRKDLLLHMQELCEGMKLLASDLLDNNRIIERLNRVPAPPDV
Put plainly: Inhibition of human recombinant IKKe at 15 nM in presence of ATP by radiometric assay relative to control.

Chain of Cyclin-dependent kinase-like 3 (Homo sapiens) (Q8IVW4 whole entry, looked up): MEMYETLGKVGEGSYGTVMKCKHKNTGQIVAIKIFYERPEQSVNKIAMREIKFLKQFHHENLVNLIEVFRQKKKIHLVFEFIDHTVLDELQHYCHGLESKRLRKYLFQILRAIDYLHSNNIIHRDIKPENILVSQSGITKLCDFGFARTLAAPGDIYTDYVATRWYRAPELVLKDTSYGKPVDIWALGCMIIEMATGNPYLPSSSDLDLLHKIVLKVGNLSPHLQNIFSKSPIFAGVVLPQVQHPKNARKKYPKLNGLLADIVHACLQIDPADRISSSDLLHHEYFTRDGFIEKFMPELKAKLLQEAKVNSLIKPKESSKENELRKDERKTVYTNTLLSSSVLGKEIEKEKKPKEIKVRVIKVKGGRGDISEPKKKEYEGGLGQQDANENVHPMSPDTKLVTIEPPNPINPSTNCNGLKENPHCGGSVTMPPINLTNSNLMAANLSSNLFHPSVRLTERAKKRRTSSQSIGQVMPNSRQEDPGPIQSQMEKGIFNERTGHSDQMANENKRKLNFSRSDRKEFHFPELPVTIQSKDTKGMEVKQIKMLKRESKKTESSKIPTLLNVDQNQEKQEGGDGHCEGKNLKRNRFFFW
Chain of Ephrin type-A receptor 2 (Homo sapiens) (P29317 whole entry): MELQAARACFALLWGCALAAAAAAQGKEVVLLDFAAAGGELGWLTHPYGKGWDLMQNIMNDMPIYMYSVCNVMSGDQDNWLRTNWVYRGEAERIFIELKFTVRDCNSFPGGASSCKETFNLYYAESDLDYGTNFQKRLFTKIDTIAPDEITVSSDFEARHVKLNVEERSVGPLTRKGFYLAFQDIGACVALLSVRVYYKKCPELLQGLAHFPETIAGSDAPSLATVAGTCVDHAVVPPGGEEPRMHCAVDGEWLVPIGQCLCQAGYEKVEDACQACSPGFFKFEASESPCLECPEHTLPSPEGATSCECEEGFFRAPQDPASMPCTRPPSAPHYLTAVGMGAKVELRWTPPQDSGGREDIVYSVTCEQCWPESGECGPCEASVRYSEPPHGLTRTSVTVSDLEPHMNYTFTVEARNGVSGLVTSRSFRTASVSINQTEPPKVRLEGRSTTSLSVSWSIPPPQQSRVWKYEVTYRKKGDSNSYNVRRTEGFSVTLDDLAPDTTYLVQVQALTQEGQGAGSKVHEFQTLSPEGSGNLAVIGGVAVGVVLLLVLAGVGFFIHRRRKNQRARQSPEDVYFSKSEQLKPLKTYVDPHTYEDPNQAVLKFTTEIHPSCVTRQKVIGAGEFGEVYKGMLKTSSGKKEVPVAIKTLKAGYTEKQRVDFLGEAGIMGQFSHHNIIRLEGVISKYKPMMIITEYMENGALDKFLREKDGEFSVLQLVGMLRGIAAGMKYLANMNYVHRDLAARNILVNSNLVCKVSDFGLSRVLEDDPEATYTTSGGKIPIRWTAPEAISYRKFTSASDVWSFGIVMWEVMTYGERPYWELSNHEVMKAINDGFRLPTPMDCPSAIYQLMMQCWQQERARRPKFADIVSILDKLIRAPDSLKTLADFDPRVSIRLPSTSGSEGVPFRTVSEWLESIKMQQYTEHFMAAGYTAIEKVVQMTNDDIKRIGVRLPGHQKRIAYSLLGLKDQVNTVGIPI
Chain of Non-receptor tyrosine-protein kinase TYK2 (Homo sapiens) (P29597 whole entry): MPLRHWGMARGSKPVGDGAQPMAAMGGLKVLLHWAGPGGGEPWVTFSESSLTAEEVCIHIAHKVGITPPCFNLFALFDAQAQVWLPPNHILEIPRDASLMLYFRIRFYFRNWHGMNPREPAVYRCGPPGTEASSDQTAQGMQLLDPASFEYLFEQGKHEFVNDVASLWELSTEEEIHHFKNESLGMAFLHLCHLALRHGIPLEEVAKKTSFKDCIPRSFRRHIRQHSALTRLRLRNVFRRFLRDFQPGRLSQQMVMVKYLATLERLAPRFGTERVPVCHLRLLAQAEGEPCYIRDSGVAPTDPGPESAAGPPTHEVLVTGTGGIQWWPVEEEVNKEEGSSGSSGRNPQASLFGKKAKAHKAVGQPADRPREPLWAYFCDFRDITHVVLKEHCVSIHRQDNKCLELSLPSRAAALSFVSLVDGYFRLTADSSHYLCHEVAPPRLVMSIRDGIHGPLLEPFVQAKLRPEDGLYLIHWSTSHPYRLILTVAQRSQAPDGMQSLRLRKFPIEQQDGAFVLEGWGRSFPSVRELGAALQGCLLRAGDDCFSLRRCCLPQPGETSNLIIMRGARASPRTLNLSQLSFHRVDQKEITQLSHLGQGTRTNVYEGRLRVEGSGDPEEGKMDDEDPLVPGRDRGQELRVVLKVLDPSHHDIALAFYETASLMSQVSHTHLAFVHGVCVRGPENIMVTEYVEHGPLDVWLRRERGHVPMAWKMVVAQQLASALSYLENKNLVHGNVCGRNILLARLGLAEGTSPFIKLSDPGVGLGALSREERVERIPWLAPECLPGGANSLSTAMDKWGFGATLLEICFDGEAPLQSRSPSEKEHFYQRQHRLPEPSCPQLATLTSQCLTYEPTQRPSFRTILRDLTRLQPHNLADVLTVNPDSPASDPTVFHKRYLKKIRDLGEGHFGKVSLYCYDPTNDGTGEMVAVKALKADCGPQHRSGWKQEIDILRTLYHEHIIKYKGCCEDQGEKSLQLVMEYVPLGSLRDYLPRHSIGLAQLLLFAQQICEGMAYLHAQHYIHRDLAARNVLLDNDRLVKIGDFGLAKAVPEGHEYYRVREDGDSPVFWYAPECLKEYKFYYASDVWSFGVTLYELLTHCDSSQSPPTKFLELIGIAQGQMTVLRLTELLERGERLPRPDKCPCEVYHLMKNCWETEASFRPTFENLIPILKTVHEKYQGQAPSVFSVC
Chain of Tyrosine-protein kinase ABL2 (Homo sapiens) (P42684 whole entry): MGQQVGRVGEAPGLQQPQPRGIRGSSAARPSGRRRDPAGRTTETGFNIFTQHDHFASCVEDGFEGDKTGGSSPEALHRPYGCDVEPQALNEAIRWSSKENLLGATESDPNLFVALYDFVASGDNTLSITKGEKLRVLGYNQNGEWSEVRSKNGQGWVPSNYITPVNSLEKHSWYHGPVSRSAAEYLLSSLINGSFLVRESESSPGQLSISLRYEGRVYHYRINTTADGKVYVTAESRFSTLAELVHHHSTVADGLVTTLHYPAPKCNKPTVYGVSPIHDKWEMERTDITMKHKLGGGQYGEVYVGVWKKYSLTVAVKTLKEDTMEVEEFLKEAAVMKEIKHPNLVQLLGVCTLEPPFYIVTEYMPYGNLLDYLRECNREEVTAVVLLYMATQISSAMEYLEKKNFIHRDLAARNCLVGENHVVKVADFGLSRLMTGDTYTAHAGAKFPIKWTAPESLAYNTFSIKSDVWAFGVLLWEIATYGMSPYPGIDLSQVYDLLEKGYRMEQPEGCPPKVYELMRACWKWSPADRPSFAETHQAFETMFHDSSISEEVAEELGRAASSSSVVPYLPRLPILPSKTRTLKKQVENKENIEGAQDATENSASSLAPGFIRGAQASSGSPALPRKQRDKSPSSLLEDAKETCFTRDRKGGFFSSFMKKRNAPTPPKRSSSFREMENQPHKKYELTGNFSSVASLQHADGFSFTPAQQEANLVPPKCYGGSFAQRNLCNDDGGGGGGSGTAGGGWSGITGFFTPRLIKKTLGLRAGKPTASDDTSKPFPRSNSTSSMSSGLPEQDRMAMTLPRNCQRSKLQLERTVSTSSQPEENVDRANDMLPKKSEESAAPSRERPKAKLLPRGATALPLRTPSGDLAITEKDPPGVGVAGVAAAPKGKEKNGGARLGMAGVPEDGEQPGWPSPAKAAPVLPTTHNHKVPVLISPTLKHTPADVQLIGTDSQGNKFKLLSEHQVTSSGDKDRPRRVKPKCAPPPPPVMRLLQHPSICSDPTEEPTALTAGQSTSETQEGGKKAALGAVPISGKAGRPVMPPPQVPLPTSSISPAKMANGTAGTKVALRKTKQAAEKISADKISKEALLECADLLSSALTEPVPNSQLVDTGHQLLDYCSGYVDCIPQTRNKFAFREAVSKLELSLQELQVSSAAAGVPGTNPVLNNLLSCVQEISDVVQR

Regarding `CNC(=O)c1ccccc1Oc1nc(Nc2cc(OC)c(OC)c(OC)c2)ncc1Br`, the inhibition (in general, the drop in the measured response relative to a control, in per cent) in assay [1] came to 21%; in assay [2], 2%. Besides, the fold change (FC) came out at 0.03 in assay [3] and 1.05 in assay [4].

With `CC(C)[C@H](NC(=O)c1cc(-c2cnn3cc(-c4ccc(OCCN5CCCCC5)cc4)cnc23)cs1)C(F)(F)F`, the inhibition stood at 34% in assay [5] and 75% in assay [6].
